Screening data from PubChem.
Many of the other results were omitted from the sample, so hits are more common in it than they were.
NLRP3 yeast inh: NALP3 inflammasome inhibitors in reconstituted yeast, primary screen, luminescence, uHTS; 0.39% of 330,000 active; Yeast reconstituted NLRP3/ASC/caspase-1, beta-gal luminescence, 24 h; AID 2825, 2010; inhibition, % at 10 µM;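 active means inhibition of 50% or more; inactive means inhibition below 50%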;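 further: plate controls were induced DMSO wells for no effect and uninduced yeast grown without galactose for full effect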
PolyA inh: polyadenylation inhibitors in yeast reporter cells, primary screen, luminescence, S. cerevisiae | S. cerevisiae SKY197-pL101 polyadenylation reporter, beta-gal luminescence; efflux-impaired pdr1/pdr3 knockout yeast; score 100 = 6 SD above DMSO | activity score, % at 12 µM | 0.02% of 300,000 active | AID 1875, 2009;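 active means lowest replicate activity score at least 50, where 100 means six control SD above control mean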;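 further: yeast exposed to compound for 9 h at 30 °C; higher score means more reporter readthrough which indicates perturbed polyadenylation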
T cruzi repl: inhibitors of intracellular T. cruzi growth, primary screen, luminescence, NIH3T3 host cells. T. cruzi beta-gal in NIH3T3, 90 h. inhibition, % (no concentration beside the values). 1.4% of 300,000 active. AID 1885, 2009;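 active means mean inhibition across valid replicates above about 55%, limit read from the data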;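 further: signal also drops with host cell toxicity which is not excluded here; 0% = plate median of DMSO wells and 100% = zero luminescence signal; higher percent means less beta-gal luminescence so fewer parasites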
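Incubation – ≥90 h infection period, 3 h prior cell attachment · System – NIH/3T3 fibroblasts plus reporter T. cruzi · Doses – compound pinned at 50 nL/well, DMSO · Read-out basis – percent inhibition of parasite-derived β-gal signal · Signal – luminescent β-galactosidase signal after 60 min lysis · Also added – 5000 T. cruzi trypomastigotes/well · Medium – Low-serum DMEM with 2% FBS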
Calb FLC: C. albicans growth inhibition with fluconazole, primary screen, CaCi-2 strain, Alamar Blue fluorescence. C. albicans CaCi-2 + fluconazole, 48 h. AID 1979, 2009. growth inhibition, % (concentration not given with the values). 0.57% of 300,000 active;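 active means growth inhibition above about 58% in most replicates, limit read from the data, passing the limit was not always enough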;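 further: all wells also contain fluconazole at 8 µg/ml as a sub-toxic cotreatment; 0% = median of DMSO wells and 100% = median of geldanamycin control wells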
NALP1 yeast inh: NALP1 inflammasome inhibitors in reconstituted yeast, colorimetric, S. cerevisiae, triplicate retest. S. cerevisiae NALP1/ASC/caspase-1 growth, X-gal OD620, 72 h. 0.61% of 280,000 active. inhibition, % at 10 µM; in the data active means inhibition mostly above about 24%, no sharp cut-off; inactive means mostly below about 32%
L major viab: Leishmania major promastigote growth inhibition, primary screen; inhibition, % at 10 µM; Leishmania major promastigotes, resazurin fluorescence viability; 9% of 200,000 active; in the data active means inhibition above about 50%;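 further: promastigotes grown with compound for 44 hours at 28 °C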
An asterisk follows results filed as active; / = no result given.

SMILES	NLRP3 yeast inh	PolyA inh	T cruzi repl	Calb FLC	NALP1 yeast inh	L major viab
C=CCn1c(N2CCN(c3ccc(OC)cc3)CC2)nc2c1c(=O)[nH]c(=O)n2C	-8	-3	-1	2	1	1
COc1ccc(CN2CCN(C(=O)C3CCC(CNS(=O)(=O)c4ccccc4)CC3)CC2)c(OC)c1OC (stereo unspecified)	8	-1	58*	-1	9	4
O=C1NC2(C=Cc3c(ccc4ccccc34)O2)Oc2ccccc21 (stereo unspecified)	-4	-19	-11	9	22	-2
O=C(NCCCN1CCOCC1)c1sc2ccccc2c1Cl	7	14	0	10	13	80*
COc1cccc(CNCc2ccc(SC)cc2)c1OC	6	8	-8	-4	-3	7
Cc1nnc(SCC(=O)Nc2ccc(S(N)(=O)=O)cc2)n(N)c1=O	9	/	/	/	/	/
CN(C)c1ccc(/C=N/OC(=O)Nc2ccccc2Cl)cc1	14	-7	13	-21	13	-7
CCn1c(=O)c([N+](=O)[O-])c(Cl)c2ccccc21	9	-21	71*	-4	-16	-3
C#CCn1c(S(=O)(=O)Cc2ccc(F)cc2)nc(-c2ccccc2)c1-c1ccccc1	5	0	31	34	/	96*
CC(=O)Nc1ccc(C2Nc3cc(C)c(C)cc3NC3=C2C(=O)CC(C)(C)C3)cc1 (stereo unspecified)	19	-4	-3	3	-8	/
C=CCNCCOCCSc1ccc(Cl)cc1	2	9	39	1	56	99*
CC1=NN(c2ccccc2)C(=O)/C1=C/c1cc2cc(C)ccc2nc1N1CCCCC1	30	-24	-4	-2	1	90*
CC(C)(C)n1nnnc1C(c1ccc(C(F)(F)F)cc1)N(Cc1ccc(F)cc1)Cc1ccco1 (stereo unspecified)	6	-3	14	4	9	77*
NNC(=O)c1cc2c(s1)-c1cc(Cl)ccc1SC2	9	2	5	16	/	/
O=C(CN1CCc2cc3c(cc2C1)OCCCO3)Nc1cccc(Br)c1	3	13	5	-22	23	/
CCOc1c(Cl)cc(CNc2ccc(N3CCCC3)cc2)cc1OC	/	-31	63*	5	-12	24
CCN(CC)S(=O)(=O)c1ccc(NCCCn2ccnc2)c([N+](=O)[O-])c1	7	8	21	5	6	/
COc1ccc2[nH]c3c(c2c1)CCN1C(=O)N([C@@H](C)C(=O)NCCc2ccc(F)cc2)C(=O)[C@]31C	17	-12	48	-4	-4	/
CCCOC(=O)c1c(NC(=O)CSc2nc(-c3ccco3)cc(C(F)(F)F)n2)sc(C(=O)OC)c1C	16	-11	25	-1	41*	8
Nc1ccc2nc(SCC(=O)c3ccccc3)sc2c1	38	-3	10	-11	/	/
COc1cc(CNCC(C)C)c(Br)cc1OCC(=O)NCc1ccccc1	3	1	9	-4	7	96*
CCCNS(=O)(=O)c1ccc(CCC(=O)N2CCN(c3ccc(F)cc3)CC2)cc1	18	38	16	5	20	57*
CCc1ccc(/C=C2/SC(=S)N(CCCC(=O)Nc3ccccc3C(=O)O)C2=O)cc1	-2	1	-11	86*	8	/
Cc1ccc2c(CN3CCN(Cc4ccccc4)CC3)cc(=O)oc2c1	20	21	59*	13	21	/
CC(=O)OCC1(C)CN(c2ccccc2)NC1=O (stereo unspecified)	15	3	7	-5	17	6
Cc1ccc(NC(=O)CC2NCCNC2=O)cc1Cl (stereo unspecified)	19	7	0	120*	21	-5
Cc1ccc(S(=O)(=O)N(CC(=O)NCCSCc2ccco2)c2cc(C)ccc2C)cc1	-4	7	14	1	/	100*
CCCC(=O)NC(c1ccc(OC)cc1)c1ccc2cccnc2c1O (stereo unspecified)	3	-10	74*	102*	5	100*
